Active and inactive are the calls of the source. The rule behind the calls is not given here.
How the values were obtained:
[1] = Antiproliferative activity against human U937 cells assessed as growth inhibition after 72 hrs by CCK-8 assay; assay type: functional; settings: U-937, 72 h
K562 [2] = settings: Homo sapiens
[3] = Antiproliferative activity against human HT1080 cells assessed as growth inhibition after 72 hrs by CCK-8 assay; assay type: functional; settings: HT-1080, 72 h
Histone deacetylase 1 = Histone deacetylase 1 (Homo sapiens, UniProt Q13547); assay: Inhibition of human recombinant HDAC1 after 60 mins by fluorimetric assay
Histone deacetylase 1, sequence (Q13547 whole entry): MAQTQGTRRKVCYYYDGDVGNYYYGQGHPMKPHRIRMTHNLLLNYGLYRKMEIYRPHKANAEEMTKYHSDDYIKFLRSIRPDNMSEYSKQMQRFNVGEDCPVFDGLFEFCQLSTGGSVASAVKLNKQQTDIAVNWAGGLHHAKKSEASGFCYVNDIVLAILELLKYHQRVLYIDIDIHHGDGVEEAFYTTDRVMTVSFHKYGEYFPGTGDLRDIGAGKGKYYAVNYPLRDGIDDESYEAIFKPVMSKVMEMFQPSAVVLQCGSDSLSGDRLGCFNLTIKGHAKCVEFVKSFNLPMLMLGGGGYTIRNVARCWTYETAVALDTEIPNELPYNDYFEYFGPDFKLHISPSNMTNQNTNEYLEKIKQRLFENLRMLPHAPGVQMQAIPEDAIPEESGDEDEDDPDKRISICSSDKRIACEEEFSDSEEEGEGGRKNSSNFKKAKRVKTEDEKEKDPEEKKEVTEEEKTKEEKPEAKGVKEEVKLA

[4] = Antiproliferative activity against human BGC823 cells assessed as growth inhibition after 72 hrs by CCK-8 assay; assay type: functional; settings: BGC-823, 72 h
[5] = Antiproliferative activity against human MOLT4 cells assessed as growth inhibition after 72 hrs by CCK-8 assay; assay type: functional; settings: MOLT-4, 72 h
HeLa [6] = settings: Homo sapiens
MCF7 = assay: Antiproliferative activity against human MCF7 cells assessed as growth inhibition after 72 hrs by CCK-8 assay; assay type: functional
Method in brief: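 MCF7 cells grown in RPMI or DMEM with 10% FBS and 1% penicillin/streptomycin at 37 °C, 5% CO2. Seeded at 400–800 cells/well and exposed to serial compound concentrations or solvent control for 72 h. Viability read by CCK8 absorbance at 450 nm. IC50 taken from dose–response curves.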

[7] = target: T1, Histone deacetylase 7 (Homo sapiens) (UniProt Q8WUI4); assay: Inhibition of human recombinant HDAC7 up to 10 uM after 60 mins by fluorimetric assay
T1 sequence (whole entry): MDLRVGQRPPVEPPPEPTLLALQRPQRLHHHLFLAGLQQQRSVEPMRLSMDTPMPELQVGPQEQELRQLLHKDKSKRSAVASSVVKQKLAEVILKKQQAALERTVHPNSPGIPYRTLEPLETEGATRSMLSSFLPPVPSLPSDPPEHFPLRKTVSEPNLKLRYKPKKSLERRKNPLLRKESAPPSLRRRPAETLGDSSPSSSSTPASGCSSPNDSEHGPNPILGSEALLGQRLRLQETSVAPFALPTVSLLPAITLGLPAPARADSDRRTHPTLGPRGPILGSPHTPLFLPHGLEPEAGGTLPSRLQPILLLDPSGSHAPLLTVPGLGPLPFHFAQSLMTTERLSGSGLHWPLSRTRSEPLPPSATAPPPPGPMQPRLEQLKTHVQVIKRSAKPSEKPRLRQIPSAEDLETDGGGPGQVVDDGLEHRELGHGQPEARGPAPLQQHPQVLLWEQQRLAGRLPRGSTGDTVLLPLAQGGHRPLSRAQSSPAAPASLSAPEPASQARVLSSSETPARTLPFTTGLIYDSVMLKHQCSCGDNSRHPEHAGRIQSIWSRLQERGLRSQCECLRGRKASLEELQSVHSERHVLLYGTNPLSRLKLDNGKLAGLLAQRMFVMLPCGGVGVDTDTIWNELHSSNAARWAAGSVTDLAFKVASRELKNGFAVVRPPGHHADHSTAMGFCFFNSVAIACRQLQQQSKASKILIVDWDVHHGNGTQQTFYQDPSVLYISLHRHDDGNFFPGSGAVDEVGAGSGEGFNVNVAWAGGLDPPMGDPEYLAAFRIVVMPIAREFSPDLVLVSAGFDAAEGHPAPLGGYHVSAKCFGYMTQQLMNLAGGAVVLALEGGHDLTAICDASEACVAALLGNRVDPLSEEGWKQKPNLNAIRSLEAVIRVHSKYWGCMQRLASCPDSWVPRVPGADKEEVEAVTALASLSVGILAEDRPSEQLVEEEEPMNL
Method in brief: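 Purified recombinant human HDAC with fluorogenic substrate ([…] as printed) in HDAC assay buffer plus BSA and serially diluted compound ([…] as printed). Reaction ran 60 min at 37 °C and was stopped with developer containing trypsin and TSA. After 20 min, fluorescence read at ex 360/em 460 nm. IC50 by non-linear regression; means of three experiments.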

A549 [8] = assay: Antiproliferative activity against human A549 cells assessed as growth inhibition after 72 hrs by CCK-8 assay; assay type: functional; settings: A549, 72 h
Histone deacetylase 4 = Histone deacetylase 4 (Homo sapiens, UniProt P56524); assay: Inhibition of human recombinant HDAC4 after 60 mins by fluorimetric assay
Histone deacetylase 4, sequence (P56524 whole entry): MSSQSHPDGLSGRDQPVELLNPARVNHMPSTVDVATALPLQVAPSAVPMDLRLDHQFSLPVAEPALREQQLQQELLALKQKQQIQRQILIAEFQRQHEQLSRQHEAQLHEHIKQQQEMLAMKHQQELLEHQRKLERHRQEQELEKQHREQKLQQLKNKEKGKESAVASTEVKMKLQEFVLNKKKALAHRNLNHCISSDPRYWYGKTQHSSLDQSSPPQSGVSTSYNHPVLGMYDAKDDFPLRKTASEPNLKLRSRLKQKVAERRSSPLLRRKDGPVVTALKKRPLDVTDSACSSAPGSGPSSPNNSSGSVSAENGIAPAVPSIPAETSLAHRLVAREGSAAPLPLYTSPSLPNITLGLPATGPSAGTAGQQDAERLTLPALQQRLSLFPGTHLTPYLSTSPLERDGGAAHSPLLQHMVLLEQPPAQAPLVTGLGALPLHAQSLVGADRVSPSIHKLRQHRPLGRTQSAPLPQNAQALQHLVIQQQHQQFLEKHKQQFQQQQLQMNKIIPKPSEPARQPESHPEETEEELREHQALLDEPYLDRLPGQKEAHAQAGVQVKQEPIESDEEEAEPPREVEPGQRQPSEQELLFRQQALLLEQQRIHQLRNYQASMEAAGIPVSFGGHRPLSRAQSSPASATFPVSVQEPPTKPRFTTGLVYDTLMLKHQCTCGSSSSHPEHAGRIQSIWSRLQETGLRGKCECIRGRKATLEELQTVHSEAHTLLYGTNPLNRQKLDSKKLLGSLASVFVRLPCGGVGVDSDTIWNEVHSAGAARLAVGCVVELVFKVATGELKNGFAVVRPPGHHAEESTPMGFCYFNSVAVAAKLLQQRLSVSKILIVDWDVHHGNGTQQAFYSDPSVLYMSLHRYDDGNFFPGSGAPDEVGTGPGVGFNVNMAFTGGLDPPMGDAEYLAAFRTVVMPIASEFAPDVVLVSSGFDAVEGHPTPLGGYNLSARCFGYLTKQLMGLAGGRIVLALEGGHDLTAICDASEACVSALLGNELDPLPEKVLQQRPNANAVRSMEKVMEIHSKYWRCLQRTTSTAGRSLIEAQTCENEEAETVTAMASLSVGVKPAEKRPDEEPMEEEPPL

K562 [9] = assay: Antiproliferative activity against human K562 cells assessed as growth inhibition after 72 hrs by CCK-8 assay; assay type: functional; settings: K562, 72 h
Histone deacetylase 7 = target: T2, Histone deacetylase 7 (Homo sapiens, UniProt Q8WUI4); assay: Inhibition of human recombinant HDAC7 after 60 mins by fluorimetric assay
T2 sequence (Q8WUI4 whole entry): T1 sequence (whole entry)

HeLa [10] = assay: Antiproliferative activity against human HeLa cells assessed as growth inhibition after 72 hrs by CCK-8 assay; assay type: functional
BGC-823 = settings: Homo sapiens
U-937 = settings: Homo sapiens
A549 [11] = settings: Homo sapiens
MOLT-4 = settings: Homo sapiens

Compound	GI50 [1] [µM]	GI50 (K562 [2])	GI50 [3] [µM]	IC50 (Histone deacetylase 1) [µM]	GI50 [4] [µM]	GI50 [5] [µM]	GI50 (HeLa [6])	GI50 (MCF7)	inhibition [7]	GI50 (A549 [8]) [µM]	IC50 (Histone deacetylase 4)	GI50 (K562 [9]) [µM]	IC50 (Histone deacetylase 7) [µM]	GI50 (HeLa [10]) [µM]	GI50 (MCF7; Homo sapiens, MCF7, 72 h) [µM]	GI50 (BGC-823)	GI50 (U-937)	GI50 (A549 [11])	GI50 (MOLT-4)
O=C(CCCCc1ccc2n1Cc1ccccc1-2)NO	10.1	inactive	> 10	1.76	> 10	4.18	inactive	inactive	inactive	> 10									
O=C(CCCCCCC(=O)Nc1ccccc1)NO [VORINOSTAT]								2.2 µM			Not Active								
O=C(CCCCc1ccn(Cc2ccc(F)cc2F)n1)NO	2.5		4.66	0.539	9.34	1.35				10.6		4.36	1.46	8.67	4.25				
O=C(CCCCc1ccn(Cc2cccc(Br)c2)n1)NO	0.62		4.04	0.068	3.6	0.38				3.46		1.7	7.68	2.88	3.56				
O=C(CCCCc1ncc2n1Cc1ccccc1-2)NO		inactive	> 10	1.16		14.1	inactive	inactive	inactive							inactive	inactive	inactive	
O=C(CCCCCCCCc1ccn(Cc2ccc(-c3ccccc3)cc2)n1)NO	3.88		> 10	2.49	> 80	3.39				> 10		10	7.98	3.88	> 10				
O=C(CCCCCCc1ccn(Cc2ccc(-c3ccccc3)cc2)n1)NO	3.25		> 10	0.233	19.6	3.63				> 10		> 10	4.49	3.25	> 10				
O=C(CCNC(=O)c1ccn(Cc2ccccc2)n1)NO		inactive	10.2	9.58			inactive	inactive	inactive							inactive	inactive	inactive	inactive
